Laboratory results from ChEMBL document CHEMBL4138308, “Simultaneous Targeting of RGD-Integrins and Dual Murine Double Minute Proteins in Glioblastoma Multiforme” (J Med Chem, 2018).
Calls of active or inactive are those of the source. The rule behind the calls is not given here.

Key:
U-87 MG [1] = test: Antiproliferative activity against human U87MG cells at 100 nM after 72 hrs by MTS assay; assay type: functional, cell-based; conditions: U-87MG ATCC
Method in brief: (§1)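 Cells seeded ~5000 cells/cm2, after 24 h medium replaced with compound in DMSO (DMSO 1% v/v in controls), alone or in combination at 100 nM each, or concentration series (U87MG 1–100 nM). 72 h exposure; proliferation read by MTS, expressed as % of DMSO control (mean ± SEM, N = 3); IC50 from sigmoid dose–response fit.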

U-87 MG [2] = test: Antiproliferative activity against human U87MG cells at 100 nM after 72 hrs in presence of MDM2 inhibitor nutlin-3 by MTS assay; assay type: functional, cell-based; conditions: U-87MG ATCC; method in brief: as §1
U-87 MG [3] = test: Anti-invasive activity in human U87MG cells at 10 uM after 24 hrs by transwell assay; assay type: functional; conditions: U-87MG ATCC
Method in brief: (§2)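 U87MG cells suspended in serum-free medium (60,000 cells), treated at 10 μM (each agent at 10 μM when combined), placed in upper chamber of Matrigel-coated (0.32 mg/mL) transwell; lower chamber RPMI with 10% FBS. Invasion 24 h at 37 °C; cells on lower membrane surface fixed with p-formaldehyde, crystal violet stained, counted in five random fields per filter. Mean ± SEM vs DMSO control.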

[4] = molecular target: T1, Protein Mdm4 (Homo sapiens) (UniProt O15151); test: Displacement of p53 from MDM4 in human SHSY-5Y cells at 100 uM incubated for 10 mins by sandwich ELISA method relative to control; assay type: cell-based
T1 sequence (whole entry): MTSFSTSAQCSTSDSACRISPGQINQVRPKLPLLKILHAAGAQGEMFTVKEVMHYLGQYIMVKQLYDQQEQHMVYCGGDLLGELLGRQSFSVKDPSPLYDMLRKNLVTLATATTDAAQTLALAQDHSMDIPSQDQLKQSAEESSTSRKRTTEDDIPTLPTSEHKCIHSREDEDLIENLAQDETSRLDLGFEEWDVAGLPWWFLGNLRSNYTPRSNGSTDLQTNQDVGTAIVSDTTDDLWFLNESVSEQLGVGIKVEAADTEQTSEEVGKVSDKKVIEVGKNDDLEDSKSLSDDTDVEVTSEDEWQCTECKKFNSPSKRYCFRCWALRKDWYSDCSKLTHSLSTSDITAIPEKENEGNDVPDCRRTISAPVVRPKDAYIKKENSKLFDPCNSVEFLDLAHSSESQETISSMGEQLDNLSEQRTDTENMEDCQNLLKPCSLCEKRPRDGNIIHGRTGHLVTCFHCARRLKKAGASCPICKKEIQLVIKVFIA
Method in brief: (§3)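 Native complexes in cell lysates (U87MG for p53/MDM2; SHSY-5Y for p53/MDM4). Compound incubated with lysate 10 min at room temperature, then 90 min in wells precoated with anti-MDM2 or anti-MDM4; blocked with 1% BSA, anti-p53 (1:250) 90 min, HRP secondary 60 min, TMB read at 450 nm. Blanks lacked anti-p53. Mean of three determinations.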

[5] = molecular target: T2, E3 ubiquitin-protein ligase Mdm2 (Homo sapiens, UniProt Q00987); test: Displacement of p53 from MDM2 in human U87MG cells at 100 uM incubated for 10 mins by sandwich ELISA method relative to control; assay type: cell-based; method in brief: as §3
Target sequence in this assay (Q00987 whole entry, looked up): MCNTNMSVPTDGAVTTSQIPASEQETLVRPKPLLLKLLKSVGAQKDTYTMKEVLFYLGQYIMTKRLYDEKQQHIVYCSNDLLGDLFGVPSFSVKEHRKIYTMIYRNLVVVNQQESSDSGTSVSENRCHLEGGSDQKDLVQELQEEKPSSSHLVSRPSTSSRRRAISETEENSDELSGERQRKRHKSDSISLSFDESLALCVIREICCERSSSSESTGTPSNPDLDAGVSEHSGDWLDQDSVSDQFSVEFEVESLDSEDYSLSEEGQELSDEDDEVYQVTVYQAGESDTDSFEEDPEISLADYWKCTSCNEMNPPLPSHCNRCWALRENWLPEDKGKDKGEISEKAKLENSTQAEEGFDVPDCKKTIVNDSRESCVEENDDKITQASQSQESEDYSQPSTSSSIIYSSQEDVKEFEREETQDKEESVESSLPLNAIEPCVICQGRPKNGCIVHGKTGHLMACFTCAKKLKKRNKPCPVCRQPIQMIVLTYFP

U-87 MG [6] = test: Anti-invasive activity in human U87MG cells at 10 uM after 24 hrs in presence of MDM2 inhibitor nutlin-3 and MDM4 inhibitor SJ-1722550 by transwell assay; assay type: functional, cell-based; conditions: U-87MG ATCC; method in brief: as §2
U-87 MG [7] = test: Antiproliferative activity against human U87MG cells at 100 nM after 72 hrs in presence of MDM2 inhibitor nutlin-3 and MDM4 inhibitor SJ-1722550 by MTS assay; assay type: functional, cell-based; conditions: U-87MG ATCC; method in brief: as §1
Integrin alpha-V/beta-3 = Integrin alpha-V/beta-3 (Homo sapiens, UniProt P05106+P06756); test: Inhibition of vitronectin binding to human alphaVbeta3 integrin after 1 hr by ELISA; assay type: protein-complex assay
Method in brief: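 Plates coated overnight at 4 °C with vitronectin 1.0 μg/mL in carbonate buffer pH 9.6, blocked 1 h with TSB (Ca2+, Mg2+, Mn2+, 1% BSA). Soluble human αvβ3 (final 1.0 μg/mL) with inhibitor (final 0.128–400 nM) 1 h at room temperature; detection by anti-CD51/61 then peroxidase secondary, absorbance 405 nm. Duplicates; IC50 from curve inflection point; internal standard per plate.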

Integrin alpha-5/beta-1 = Integrin alpha-5/beta-1 (Homo sapiens, UniProt P05556+P08648); test: Inhibition of fibronectin binding to soluble alpha5beta1 integrin (unknown origin) after 1 hr by ELISA; assay type: protein-complex assay
Protein Mdm4 = molecular target: T3, Protein Mdm4 (Homo sapiens, UniProt O15151); test: Displacement of p53 from MDM4 in human SHSY-5Y cells incubated for 10 mins by sandwich ELISA method; assay type: cell-based
T3 sequence (O15151 whole entry): T1 sequence (whole entry)

[8] = molecular target: T1, Protein Mdm4 (Homo sapiens); test: Inhibition of MDM4 in human U87MG cells assessed as increase in PUMA mRNA expression at 100 nM after 24 hrs in presence of alphaVbeta3 inhibitor cilengitide by RT-PCR method; assay type: cell-based
Method in brief: (§4)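 U87MG cells exposed to agents at 100 nM, alone or combined, for 8 or 24 h; total RNA extracted, cDNA made from 500 ng RNA, MDM2, PUMA and p21 transcripts quantified by real-time PCR. Data as % of DMSO control, mean ± SEM, N = 3.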

[9] = molecular target: T1, Protein Mdm4 (Homo sapiens); test: Inhibition of MDM4 in human U87MG cells assessed as increase in PUMA mRNA expression at 100 nM after 24 hrs in presence of MDM2 inhibitor nutlin-3 by RT-PCR method; assay type: cell-based; method in brief: as §4
[10] = molecular target: T1, Protein Mdm4 (Homo sapiens); test: Inhibition of MDM4 in human U87MG cells assessed as increase in PUMA mRNA expression at 100 nM after 24 hrs by RT-PCR method; assay type: cell-based; method in brief: as §4
[11] = molecular target: T1, Protein Mdm4 (Homo sapiens); test: Inhibition of MDM4 in human U87MG cells assessed as increase in MDM2 mRNA expression at 100 nM after 8 hrs in presence of MDM2 inhibitor nutlin-3 and alphaVbeta3 inhibitor cilengitide by RT-PCR method; assay type: cell-based; method in brief: as §4
[12] = molecular target: T1, Protein Mdm4 (Homo sapiens); test: Inhibition of MDM4 in human U87MG cells assessed as increase in p53 accumulation at 100 nM after 24 hrs in presence of MDM2 inhibitor nutlin-3 and alphaVbeta3 inhibitor cilengitide by Western blot method; assay type: cell-based
Method in brief: (§5)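 U87MG cells treated 24 h with agents at 100 nM, alone or combined; 40 μg lysate protein resolved by SDS-PAGE, immunoblotted for p53 with GAPDH loading control; bands quantified by densitometry as % of DMSO control (mean ± SEM, N = 3).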

[13] = molecular target: T1, Protein Mdm4 (Homo sapiens); test: Inhibition of MDM4 in human U87MG cells assessed as increase in p21 mRNA expression at 100 nM after 24 hrs by RT-PCR method; assay type: cell-based; method in brief: as §4
U-87 MG [14] = test: Antiproliferative activity against human U87MG cells at 100 nM after 72 hrs in presence of alphaVbeta3 inhibitor cilengitide and MDM2 inhibitor nutlin-3 by MTS assay; assay type: functional, cell-based; conditions: U-87MG ATCC; method in brief: as §1
[15] = molecular target: T1, Protein Mdm4 (Homo sapiens); test: Inhibition of MDM4 in human U87MG cells assessed as increase in p53 accumulation at 100 nM after 24 hrs in presence of MDM2 inhibitor nutlin-3 by Western blot method; assay type: cell-based; method in brief: as §5
MDM4 (Homo sapiens) = MDM4 (Homo sapiens) (UniProt O15151); test: Inhibition of MDM4 in human U87MG cells assessed as increase in PUMA mRNA expression at 100 nM after 24 hrs in presence of MDM2 inhibitor nutlin-3 and alphaVbeta3 inhibitor cilengitide by RT-PCR method
[16] = molecular target: T1, Protein Mdm4 (Homo sapiens); test: Inhibition of MDM4 in human U87MG cells assessed as increase in MDM2 mRNA expression at 100 nM after 8 hrs in presence of MDM2 inhibitor nutlin-3 by RT-PCR method; assay type: cell-based; method in brief: as §4
U-87 MG [17] = test: Anti-invasive activity in human U87MG cells at 10 uM after 24 hrs in presence of MDM2 inhibitor nutlin-3 and alphaVbeta3 inhibitor cilengitide by transwell assay; assay type: functional, cell-based; conditions: U-87MG ATCC; method in brief: as §2
U-87 MG [18] = test: Anti-invasive activity in human U87MG cells at 10 uM after 24 hrs in presence of MDM4 inhibitor SJ-1722550 and alphaVbeta3 inhibitor cilengitide by transwell assay; assay type: functional, cell-based; conditions: U-87MG ATCC; method in brief: as §2
U-87 MG [19] = test: Antiproliferative activity against human U87MG cells at 100 nM after 72 hrs in presence of alphaVbeta3 inhibitor cilengitide and MDM4 inhibitor SJ-1722550 by MTS assay; assay type: functional, cell-based; conditions: U-87MG ATCC; method in brief: as §1
U-87 MG [20] = test: Antiproliferative activity against human U87MG cells at 100 nM after 72 hrs in presence of alphaVbeta3 inhibitor cilengitide by MTS assay; assay type: functional, cell-based; conditions: U-87MG ATCC; method in brief: as §1
[21] = molecular target: T2, E3 ubiquitin-protein ligase Mdm2; test: Displacement of p53 from MDM2 in human U87MG cells incubated for 10 mins by sandwich ELISA method; assay type: cell-based
Target sequence in this assay (Q00987 whole entry): as the sequence (Q00987 whole entry, looked up) above

Sequence of Integrin alpha-5/beta-1 (P05556 21-798 limits assumed): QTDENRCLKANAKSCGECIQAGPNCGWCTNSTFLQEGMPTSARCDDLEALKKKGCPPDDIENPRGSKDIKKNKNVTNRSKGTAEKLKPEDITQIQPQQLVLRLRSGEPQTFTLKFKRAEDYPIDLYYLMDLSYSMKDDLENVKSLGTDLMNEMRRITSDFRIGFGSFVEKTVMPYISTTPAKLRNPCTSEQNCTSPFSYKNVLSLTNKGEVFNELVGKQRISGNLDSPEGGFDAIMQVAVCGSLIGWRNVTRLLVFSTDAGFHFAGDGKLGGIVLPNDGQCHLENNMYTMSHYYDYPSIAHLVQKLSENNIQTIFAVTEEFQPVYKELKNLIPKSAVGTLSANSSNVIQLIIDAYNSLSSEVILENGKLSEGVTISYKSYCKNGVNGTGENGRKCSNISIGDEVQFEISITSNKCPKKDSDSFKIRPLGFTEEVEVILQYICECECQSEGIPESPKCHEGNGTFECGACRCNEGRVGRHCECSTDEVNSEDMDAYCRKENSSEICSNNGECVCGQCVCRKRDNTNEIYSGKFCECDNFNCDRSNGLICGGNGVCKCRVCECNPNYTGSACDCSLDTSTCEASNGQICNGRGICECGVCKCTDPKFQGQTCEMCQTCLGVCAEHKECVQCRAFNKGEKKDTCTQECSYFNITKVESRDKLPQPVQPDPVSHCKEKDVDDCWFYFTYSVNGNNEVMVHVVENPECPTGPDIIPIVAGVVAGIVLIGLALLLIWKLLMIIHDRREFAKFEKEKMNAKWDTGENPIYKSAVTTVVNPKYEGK
Sequence of Integrin alpha-5/beta-1 (P08648 42-894 limits assumed): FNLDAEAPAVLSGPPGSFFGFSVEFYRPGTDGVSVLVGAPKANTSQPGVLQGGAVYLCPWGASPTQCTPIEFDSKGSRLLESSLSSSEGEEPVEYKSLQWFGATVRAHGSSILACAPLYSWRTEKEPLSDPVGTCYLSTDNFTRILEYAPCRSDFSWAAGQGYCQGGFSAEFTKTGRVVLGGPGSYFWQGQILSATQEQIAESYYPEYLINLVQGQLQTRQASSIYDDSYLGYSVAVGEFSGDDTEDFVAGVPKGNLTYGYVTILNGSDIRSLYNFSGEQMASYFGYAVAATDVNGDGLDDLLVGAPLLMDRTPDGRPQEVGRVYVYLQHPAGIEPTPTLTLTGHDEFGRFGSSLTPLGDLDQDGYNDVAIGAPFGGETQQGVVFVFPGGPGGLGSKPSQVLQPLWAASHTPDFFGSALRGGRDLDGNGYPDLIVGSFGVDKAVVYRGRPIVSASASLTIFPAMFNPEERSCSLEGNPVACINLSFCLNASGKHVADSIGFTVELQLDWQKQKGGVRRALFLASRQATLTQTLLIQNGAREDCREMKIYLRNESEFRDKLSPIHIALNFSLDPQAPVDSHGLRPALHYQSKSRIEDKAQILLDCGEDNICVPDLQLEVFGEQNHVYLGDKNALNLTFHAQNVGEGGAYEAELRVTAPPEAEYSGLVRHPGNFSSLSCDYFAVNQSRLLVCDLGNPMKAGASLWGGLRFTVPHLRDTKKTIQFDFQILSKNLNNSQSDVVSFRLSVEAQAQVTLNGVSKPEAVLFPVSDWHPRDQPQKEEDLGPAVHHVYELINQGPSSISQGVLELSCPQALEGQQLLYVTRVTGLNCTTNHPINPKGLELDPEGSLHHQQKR
Sequence of Integrin alpha-5/beta-1 (P08648 895-1049 limits assumed): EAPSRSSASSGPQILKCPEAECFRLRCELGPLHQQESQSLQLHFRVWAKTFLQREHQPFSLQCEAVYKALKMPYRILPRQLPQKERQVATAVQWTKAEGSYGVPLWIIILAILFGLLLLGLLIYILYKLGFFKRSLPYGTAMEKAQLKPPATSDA
Sequence of Integrin alpha-V/beta-3 (P05106 27-788 limits assumed): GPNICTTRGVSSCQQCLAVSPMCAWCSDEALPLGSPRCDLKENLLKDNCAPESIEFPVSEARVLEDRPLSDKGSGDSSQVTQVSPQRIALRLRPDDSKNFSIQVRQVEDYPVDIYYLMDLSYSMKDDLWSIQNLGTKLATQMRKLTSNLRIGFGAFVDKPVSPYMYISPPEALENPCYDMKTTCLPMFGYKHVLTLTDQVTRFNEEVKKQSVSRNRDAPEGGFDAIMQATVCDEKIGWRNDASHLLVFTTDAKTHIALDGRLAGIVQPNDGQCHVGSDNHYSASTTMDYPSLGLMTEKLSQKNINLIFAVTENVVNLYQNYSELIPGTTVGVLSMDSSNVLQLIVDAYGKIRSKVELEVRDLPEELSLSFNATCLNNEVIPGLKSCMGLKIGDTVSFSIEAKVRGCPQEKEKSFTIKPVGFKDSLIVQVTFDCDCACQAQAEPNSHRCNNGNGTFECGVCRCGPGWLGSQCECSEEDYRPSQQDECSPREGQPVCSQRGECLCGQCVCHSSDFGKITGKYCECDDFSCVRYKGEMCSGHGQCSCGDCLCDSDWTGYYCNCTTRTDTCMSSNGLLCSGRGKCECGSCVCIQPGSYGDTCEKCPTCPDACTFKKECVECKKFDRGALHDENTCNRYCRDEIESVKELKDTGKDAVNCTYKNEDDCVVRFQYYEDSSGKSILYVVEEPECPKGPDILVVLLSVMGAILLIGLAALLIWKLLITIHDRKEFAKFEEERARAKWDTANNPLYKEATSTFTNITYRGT
Sequence of Integrin alpha-V/beta-3 (P06756 31-889 limits assumed): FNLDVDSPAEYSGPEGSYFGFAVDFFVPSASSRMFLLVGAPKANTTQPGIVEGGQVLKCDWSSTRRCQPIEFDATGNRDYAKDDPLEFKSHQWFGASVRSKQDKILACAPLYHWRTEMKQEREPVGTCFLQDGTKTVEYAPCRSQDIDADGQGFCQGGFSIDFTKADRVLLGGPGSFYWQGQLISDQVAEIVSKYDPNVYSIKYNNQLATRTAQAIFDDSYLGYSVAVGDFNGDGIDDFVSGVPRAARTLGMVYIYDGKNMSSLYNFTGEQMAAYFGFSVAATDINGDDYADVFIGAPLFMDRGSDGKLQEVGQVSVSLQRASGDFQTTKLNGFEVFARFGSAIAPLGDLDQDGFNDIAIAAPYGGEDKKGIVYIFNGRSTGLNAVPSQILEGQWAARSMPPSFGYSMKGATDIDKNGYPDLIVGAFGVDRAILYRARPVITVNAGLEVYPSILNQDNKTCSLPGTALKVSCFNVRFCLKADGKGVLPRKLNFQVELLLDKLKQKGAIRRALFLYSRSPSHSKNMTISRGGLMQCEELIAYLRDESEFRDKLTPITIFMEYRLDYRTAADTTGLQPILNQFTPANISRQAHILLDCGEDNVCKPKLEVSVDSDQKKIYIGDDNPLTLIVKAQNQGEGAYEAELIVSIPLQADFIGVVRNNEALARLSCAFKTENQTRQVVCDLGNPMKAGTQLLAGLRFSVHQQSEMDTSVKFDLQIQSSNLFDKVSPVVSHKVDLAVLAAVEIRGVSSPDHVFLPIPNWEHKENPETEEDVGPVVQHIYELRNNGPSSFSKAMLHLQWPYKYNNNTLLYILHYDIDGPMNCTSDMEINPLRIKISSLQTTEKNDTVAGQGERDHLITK
Sequence of Integrin alpha-V/beta-3 (P06756 891-1048 limits assumed): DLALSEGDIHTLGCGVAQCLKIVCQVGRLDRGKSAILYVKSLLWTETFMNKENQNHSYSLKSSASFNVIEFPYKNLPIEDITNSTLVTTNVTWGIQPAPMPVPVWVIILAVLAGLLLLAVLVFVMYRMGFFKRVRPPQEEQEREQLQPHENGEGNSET

Which Activity (U-87 MG [1]) does the source give for CC(C)[C@H]1C(=O)N[C@@H](CCCNC(=N)N)C(=O)NCC(=O)N[C@@H](CC(=O)O)C(=O)N[C@H](Cc2ccccc2)C(=O)N1C here?
Its Activity is “inactive”.

What about the Activity (U-87 MG [2]) of the same molecule?
The Activity was “Active”.

And the Activity (U-87 MG [3])?
Its Activity is “Active”.

And the inhibition [4]?
Its inhibition is 2.6%.

And the inhibition [5]?
Its inhibition is 14.1%.

What about the Activity (U-87 MG [6]) of the same molecule?
Its Activity is “Active”.

And the Activity (U-87 MG [7])?
The Activity was “Active”.

What does the source list for COc1ccc(CNC(=O)[C@H](CC(=O)O)NC(=O)CNC(=O)c2cccc(NC(=N)N)c2)cc1?
IC50 (Integrin alpha-V/beta-3): 1.2 nM; IC50 (Integrin alpha-5/beta-1): 40 nM; IC50 (Protein Mdm4): > 1000 nM

For CCOc1cc(/C=C2\C(=O)N(c3ccccc3)N=C2C)cc(Cl)c1OCC(=O)OC, which inhibition [8] is on record?
Its inhibition is “Active”.

What about the inhibition [9] of the same molecule?
The inhibition was “Active”.

What about the inhibition [10] of the same molecule?
The inhibition was “Active”.

And the Activity (U-87 MG [1])?
Its Activity is “inactive”.

What about the inhibition [11] of the same molecule?
Its inhibition is “Active”.

And the inhibition [12]?
The inhibition was “Active”.

What about the inhibition [13] of the same molecule?
Its inhibition is “Active”.

And the Activity (U-87 MG [14])?
Its Activity is “Active”.

And the inhibition [15]?
The inhibition was “Active”.

And the inhibition (MDM4 (Homo sapiens))?
The inhibition was “Active”.

What about the inhibition [16] of the same molecule?
The inhibition was “Active”.

What about the Activity (U-87 MG [17]) of the same molecule?
Its Activity is “Active”.

For COc1ccc(C2=N[C@H](c3ccc(Cl)cc3)[C@H](c3ccc(Cl)cc3)N2C(=O)N2CCNC(=O)C2)c(OC(C)C)c1, which Activity (U-87 MG [1]) is on record?
The Activity was “inactive”.

What about the Activity (U-87 MG [3]) of the same molecule?
Its Activity is “inactive”.

What about the Activity (U-87 MG [18]) of the same molecule?
The Activity was “Active”.

What about the Activity (U-87 MG [19]) of the same molecule?
The Activity was “Active”.

And the Activity (U-87 MG [20])?
Its Activity is “Active”.

Which IC50 (Integrin alpha-V/beta-3) does the source give for C[C@@H](NC(=O)[C@H](CC(=O)O)NC(=O)CNC(=O)c1cccc(NC(=N)N)c1)c1ccccc1 here?
The IC50 was 1.6 nM.

And the IC50 (Integrin alpha-5/beta-1)?
Its IC50 is 45 nM.

With N=C(N)Nc1cccc(C(=O)NCC(=O)N[C@@H](CC(=O)O)C(=O)NCc2ccc(Cl)cc2)c1 as the molecule, how does the IC50 (Integrin alpha-V/beta-3) read?
The IC50 was 1.3 nM.

And the IC50 (Integrin alpha-5/beta-1)?
The IC50 was 48 nM.

Which results are given for N=C(N)Nc1cccc(C(=O)NCC(=O)N[C@@H](CC(=O)O)C(=O)NCc2ccc(-c3ccccc3)cc2)c1?
IC50 (Integrin alpha-V/beta-3): 1.7 nM; IC50 (Integrin alpha-5/beta-1): 41 nM; IC50 (Protein Mdm4): > 1000 nM

How did the IC50 (Integrin alpha-V/beta-3) turn out when N=C(N)Nc1cccc(C(=O)NCC(=O)N[C@@H](CC(=O)O)C(=O)Nc2ccccc2)c1 was run?
The IC50 was 0.21 nM.

And the IC50 (Integrin alpha-5/beta-1)?
The IC50 was 13 nM.

And the IC50 (Protein Mdm4)?
The IC50 was greater than 1000 nM.

And the IC50 [21]?
Its IC50 is greater than 1000 nM.
